We go through three compounds from ChEMBL document CHEMBL1139399, “Synthesis and biological evaluation of glucuronide prodrugs of the histone deacetylase inhibitor CI-994 for application in selective cancer chemotherapy” (Bioorg Med Chem, 2008).

Data set [1] concerns the target Histone deacetylase (Homo sapiens) (UniProt Q13547+O15379+Q9UBN7+Q92769+Q9UQL6+Q8WUI4+Q9BY41+Q96DB2+P56524+Q9UKV0+Q969S8). Nature of the data set: Inhibition of HDAC in human NCI-H661 cells assessed as histone H4 acetylation after 6 hrs in presence of beta-glucuronidase by Western blot analysis. In kind it is cell-based. Put shortly: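 NCI-H661 cells (5 × 10^5) exposed 6 h with β-glucuronidase (40 U/ml) in medium; compounds at 100 µM, TSA control 100 nM, DMSO 0.1%. Laemmli buffer lysis, sonication, SDS–PAGE; blots probed with rabbit polyclonal anti-acetyl-histone H4 (1/500), α-tubulin loading control (1/2000), HRP secondaries (1/5000), ECL detection.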
A general note: In western blotting, separated proteins are transferred to a membrane and probed.

Data set [2] relates to NCI-H661. Nature of the data set: Antiproliferative activity against human NCI-H661 cells after 48 hrs. The data set is classed as functional, cell-based. Put shortly: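 NCI-H661 NSCLC cells grown in RPMI 1640 + 10% FCS, 37 °C, 5% CO2; 4 × 10^3 cells/well seeded, grown 24 h, then exposed to compound for 48 h without β-glucuronidase. XTT labeling mixture added, further 4 h at 37 °C, absorbance read at 480 nm. Three experiments in triplicate; standard deviation shown.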

A short description of data set [3]: Aqueous solubility in phosphate buffer at pH 7. In kind it is physicochemical. The gist of the method:
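Solubility in 0.02 M phosphate buffer, pH 7; sample filtered through 0.45 µm filter, diluted in HPLC phase and quantified by HPLC (UV) against a calibration curve of 0.1–0.025 mg/mL prepared from a DMSO stock diluted in the same buffer.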

The test system of data set [4] is NCI-H661. Nature of the data set: Antiproliferative activity against human NCI-H661 cells after 48 hrs in presence of beta-glucuronidase. In kind it is functional, cell-based. The note with it: NCI-H661, 48 h. Put shortly:
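NCI-H661 cells in RPMI 1640 + 10% FCS (37 °C, 5% CO2); E. coli β-glucuronidase added to culture medium at 40 U/ml. 4 × 10^3 cells/well plated 24 h before compound, 48 h treatment, then XTT added and 4 h further incubation at 37 °C; absorbance at 480 nm. Three experiments in triplicate, standard deviation shown.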

Data set [5] is described as follows: Stability in 0.02M phosphate buffer at pH 7 after 72 hrs. In kind it is physicochemical. The note with it: pH 7, 72 h. Put shortly: (§1)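 Compounds held in 0.02 M phosphate buffer (pH 2.1 or pH 7 as per line) at 37 °C for 72 h; degradation followed by HPLC with UV detection.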
The nature of data set [6]: Stability in 0.02M phosphate buffer at pH 2.1 after 72 hrs. The data set is classed as physicochemical. The note with it: pH 2.1, 72 h. The gist of the method: as §1
Data set [7] can be described thus: Stability in cell culture medium in presence of 10% foetal calf serum. Particulars: cattle. The data set is classed as ADME. Put shortly:
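Incubation in cell culture medium supplemented with 10% foetal calf serum at 37 °C; solution monitored by HPLC (UV detection) over 72 h.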

pIC50: −log10 of the molar value. ≈ marks a conversion by molar mass, not a printed value. Calls of active or inactive are those of the source. The rule behind the calls is not given here.

Turning to `CC(=O)Nc1ccc(C(=O)Nc2ccccc2NC(=O)O[C@@H]2O[C@H](C(=O)O)[C@@H](O)[C@H](O)[C@H]2O)cc1`, the result in data set [1] was Active. Moreover, the result in the data set on NCI-H661 [2] was inactive. Also, in data set [3], the solubility – broadly, how much of the substance goes into solution per volume – amounted to 1000 µg/mL (≈ 2040 µM). The negative logarithm of the IC50 (pIC50) (as a rule, −log10 of the IC50, conventionally taken in molar units) in the data set on NCI-H661 [4] is 4.70. For the same compound, the Stability entry in data set [5], in data set [6] and in data set [7] was “Stable” throughout.
Regarding `CC(=O)Nc1ccc(C(=O)Nc2ccccc2NC(=O)OCc2ccc(O[C@@H]3O[C@H](C(=O)O)[C@@H](O)[C@H](O)[C@H]3O)c([N+](=O)[O-])c2)cc1`, the outcome in data set [1] was Active. Besides, the result in the data set with NCI-H661 [2] was inactive. In addition, in data set [3], the concentration in solution (solubility) was 1000 µg/mL (≈ 1560 µM). In addition, the pIC50 with NCI-H661 [4] was 4.70. Further, the Stability entry in data set [5], in data set [6] and in data set [7] was “Stable” in each case.
For `CC(=O)Nc1ccc(C(=O)Nc2ccccc2N)cc1` [TACEDINALINE], the pIC50 in the data set with NCI-H661 [2] (NCI-H661, 48 h) is 4.70. For the same compound, the concentration in solution in data set [3] (solubility) was 80 µg/mL (≈ 297 µM).
